Results reported in ChEMBL document CHEMBL1140689, “Benzyl amide-ketoacid inhibitors of HIV-integrase” (Bioorg Med Chem Lett, 2007).

Target: not listed separately
Assay: Inhibition of HIV1 recombinant integrase
Design: species or system Human immunodeficiency virus 1
Settings: not given
How it was run: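 Strand-transfer scintillation proximity readout. 5 pmol biotin-labeled substrate DNA bound to 100 μg streptavidin SPA beads. Recombinant integrase (0.26 ng) loaded onto the beads for 90 min at 37 °C, and unbound enzyme washed off. Inhibitors then added with 0.1 fmol 33P-labeled target DNA. Reaction stopped with EDTA (10 mM final). Integration measured as scintillation CPM.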

SMILES	IC50 [nM]
O=C(/C=C(\O)C(=O)O)NCc1ccc(F)cc1	200
O=C(/C=C(\O)C(=O)O)NCc1ccc(Cl)nc1	700
O=C(/C=C(\O)C(=O)O)NCc1cccc(F)c1	1200
O=C(/C=C(\O)C(=O)O)NCc1ccc(C(F)(F)F)cc1	9000
Cc1ccc(CNC(=O)/C=C(\O)C(=O)O)cc1F	200
COc1cccc(CNC(=O)/C=C(\O)C(=O)O)c1	2400
O=C(/C=C(\O)C(=O)O)NCc1ccc([N+](=O)[O-])cc1	2100
COc1ccc(CNC(=O)/C=C(\O)C(=O)O)cc1Cl	300
O=C(/C=C(\O)C(=O)O)NCc1ccccc1Cl	1700
Cc1ccccc1CNC(=O)/C=C(\O)C(=O)O	1300
CN(Cc1ccc(F)cc1)C(=O)/C=C(\O)C(=O)O	110
CC(NC(=O)/C=C(\O)C(=O)O)c1ccc(F)cc1 (centres undefined)	3000
O=C(/C=C(\O)C(=O)O)NCc1cccc(Cl)c1	600
CC(C)(C)c1ccc(CNC(=O)/C=C(\O)C(=O)O)cc1	180000
O=C(/C=C(\O)C(=O)O)NCc1ccc(Cl)cc1	1100
COc1ccc(CNC(=O)/C=C(\O)C(=O)O)c(OC)c1	7500
COc1ccccc1CNC(=O)/C=C(\O)C(=O)O	500
C[C@H](NC(=O)/C=C(\O)C(=O)O)c1ccccc1	24000
O=C(/C=C(\O)C(=O)O)NCc1ccccc1	300
O=C(/C=C(\O)C(=O)O)NCc1ccccc1F	1800
O=C(/C=C(\O)C(=O)O)NCc1cc(F)cc(F)c1	1700
C[C@@H](NC(=O)/C=C(\O)C(=O)O)c1ccccc1	> 300000
COc1ccc(CNC(=O)/C=C(\O)C(=O)O)cc1	4200
Cc1cccc(CNC(=O)/C=C(\O)C(=O)O)c1	300
O=C(/C=C(\O)C(=O)O)NCc1cccc(Cl)c1Cl	200
Cc1ccc(CNC(=O)/C=C(\O)C(=O)O)cc1	1400

System: Human immunodeficiency virus 1
Assay: Antiviral activity against luciferase containing HIV1 NL4-3 virus in MT2 cells
Format: functional, organism-based
Settings: Human immunodeficiency virus 1, NL4-3, MT2

SMILES	EC50 [nM]
O=C(/C=C(\O)C(=O)O)NCc1ccc(F)cc1	5900
CC1(C)OC(=O)/C(=C/C(=O)NCc2ccc(F)cc2)O1	1200
CN(Cc1ccc(F)cc1)C(=O)/C=C(\O)C(=O)O	600
